According to ChEMBL document CHEMBL4130483, “Leishmanicidal and cytotoxic activity of hederagenin-bistriazolyl derivatives” (Eur J Med Chem, 2017):
Each block holds one compound with its values, some of them ahead of it.

Key:
FaDu = test: Cytotoxicity against human FADU cells assessed as reduction in cell viability incubated fro 96 hrs by SRB assay; format: functional, cell-based
A2780 = test: Cytotoxicity against human A2780 cells assessed as reduction in cell viability incubated fro 96 hrs by SRB assay; format: functional, cell-based; conditions: A2780, 96 h
Summary of the method: (§1)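 Sulforhodamine B photometric assay after 96 h treatment. Monolayers were grown in RPMI 1640 with L-glutamine, 10% heat-inactivated FBS and penicillin/streptomycin at 37 °C in humidified 5% CO2. Cut-off was 30 μM, or 60 μM for the parent. EC50 was averaged from at least three independent experiments, each in four replicates. Betulinic acid was the positive standard.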

HT-29 = test: Cytotoxicity against human HT-29 cells assessed as reduction in cell viability incubated fro 96 hrs by SRB assay; format: functional, cell-based; conditions: HT-29, 96 h; summary of the method: as §1
A-375 = test: Cytotoxicity against human A375 cells assessed as reduction in cell viability incubated fro 96 hrs by SRB assay; format: functional, cell-based; conditions: A-375, 96 h; summary of the method: as §1
SW-1736 = test: Cytotoxicity against human SW1736 cells assessed as reduction in cell viability incubated fro 96 hrs by SRB assay; format: functional, cell-based; conditions: SW-1736, 96 h; summary of the method: as §1
Leishmania infantum [1] = test: Antileishmanial activity against Leishmania infantum MHOM/BR/70/BH46 intracellular amastigotes infected in canine DH82 cells assessed as as inhibition of cell growth at 1000 uM incubated for 48 hrs by ELISA method; format: functional; conditions: MHOM/BR/70/BH46, DH82, 48 h, read-out: GI
Leishmania infantum [2] = test: Antiparasitic activity against Leishmania infantum; format: functional, organism-based

SMILES: CC1(C)CC[C@]2(C(=O)OCc3cn(Cc4ccccc4Cl)nn3)CC[C@]3(C)C(=CC[C@@H]4[C@@]5(C)CC[C@H](O)[C@@](C)(COCc6cn(Cc7ccccc7Cl)nn6)[C@@H]5CC[C@]43C)[C@@H]2C1
EC50 (FaDu): > 30 µM | EC50 (A2780): > 30 µM | EC50 (HT-29): 27 µM | EC50 (A-375): > 30 µM | EC50 (SW-1736): > 30 µM | inhibition of growth at 1000 µM (Leishmania infantum [1]): 4.1%

IC50 (Leishmania infantum [2]): 11 µM
SMILES: CC1(C)CC[C@]2(C(=O)OCc3cn(Cc4ccc(F)cc4F)nn3)CC[C@]3(C)C(=CC[C@@H]4[C@@]5(C)CC[C@H](O)[C@@](C)(CO)[C@@H]5CC[C@]43C)[C@@H]2C1

SMILES: Cc1cccc(Cn2cc(COC[C@@]3(C)[C@@H]4CC[C@]5(C)[C@H](CC=C6[C@@H]7CC(C)(C)CC[C@]7(C(=O)OCc7cn(Cc8cccc(C)c8)nn7)CC[C@]65C)[C@@]4(C)CC[C@@H]3O)nn2)c1
EC50 (FaDu): > 30 µM | EC50 (A2780): > 30 µM | EC50 (HT-29): > 30 µM | EC50 (A-375): > 30 µM | EC50 (SW-1736): > 30 µM | inhibition of growth at 1000 µM (Leishmania infantum [1]): 31.3%

SMILES: CC1(C)CC[C@]2(C(=O)OCc3cn(Cc4ccccc4[N+](=O)[O-])nn3)CC[C@]3(C)C(=CC[C@@H]4[C@@]5(C)CC[C@H](O)[C@@](C)(COCc6cn(Cc7ccccc7[N+](=O)[O-])nn6)[C@@H]5CC[C@]43C)[C@@H]2C1
EC50 (FaDu): > 30 µM | EC50 (A2780): > 30 µM | EC50 (HT-29): > 30 µM | EC50 (A-375): > 30 µM | EC50 (SW-1736): > 30 µM | inhibition of growth at 1000 µM (Leishmania infantum [1]): 35%

SMILES: CC1(C)CC[C@]2(C(=O)OCc3cn(Cc4cccc(Br)c4)nn3)CC[C@]3(C)C(=CC[C@@H]4[C@@]5(C)CC[C@H](O)[C@@](C)(COCc6cn(Cc7cccc(Br)c7)nn6)[C@@H]5CC[C@]43C)[C@@H]2C1
EC50 (FaDu): > 30 µM | EC50 (A2780): > 30 µM | EC50 (HT-29): > 30 µM | EC50 (A-375): > 30 µM | EC50 (SW-1736): > 30 µM | inhibition of growth at 1000 µM (Leishmania infantum [1]): 7.8%

SMILES: CC1(C)CC[C@]2(C(=O)OCc3cn(Cc4ccc(Br)cc4)nn3)CC[C@]3(C)C(=CC[C@@H]4[C@@]5(C)CC[C@H](O)[C@@](C)(COCc6cn(Cc7ccc(Br)cc7)nn6)[C@@H]5CC[C@]43C)[C@@H]2C1
EC50 (FaDu): > 30 µM | EC50 (A2780): > 30 µM | EC50 (HT-29): > 30 µM | EC50 (A-375): > 30 µM | EC50 (SW-1736): > 30 µM | inhibition of growth at 1000 µM (Leishmania infantum [1]): 9.8%

SMILES: C=C(C)[C@@H]1CC[C@]2(C(=O)O)CC[C@]3(C)[C@H](CC[C@@H]4[C@@]5(C)CC[C@H](O)C(C)(C)[C@@H]5CC[C@]43C)[C@@H]12 [BETULINIC ACID]
EC50 (FaDu): 13.4 µM | EC50 (A-375): 12 µM | EC50 (SW-1736): 16.4 µM

SMILES: CC1(C)CC[C@]2(C(=O)OCc3cn(Cc4ccccc4)nn3)CC[C@]3(C)C(=CC[C@@H]4[C@@]5(C)CC[C@H](O)[C@@](C)(COCc6cn(Cc7ccccc7)nn6)[C@@H]5CC[C@]43C)[C@@H]2C1
EC50 (FaDu): > 30 µM | EC50 (A2780): > 30 µM | EC50 (HT-29): > 30 µM | EC50 (A-375): > 30 µM | EC50 (SW-1736): > 30 µM | inhibition of growth at 1000 µM (Leishmania infantum [1]): 17.7%

IC50 (Leishmania infantum [2]): 2 to 6 µM
SMILES: CC1(C)CC[C@]2(C(=O)NCc3cn(Cc4ccc(Cl)cc4)nn3)CC[C@]3(C)C(=CC[C@@H]4[C@@]5(C)CC[C@H](O)[C@@](C)(CO)[C@@H]5CC[C@]43C)[C@@H]2C1

SMILES: CC1(C)CC[C@]2(C(=O)OCc3cn(Cc4ccc(Cl)cc4)nn3)CC[C@]3(C)C(=CC[C@@H]4[C@@]5(C)CC[C@H](O)[C@@](C)(COCc6cn(Cc7ccc(Cl)cc7)nn6)[C@@H]5CC[C@]43C)[C@@H]2C1
EC50 (FaDu): > 30 µM | EC50 (A2780): > 30 µM | EC50 (HT-29): > 30 µM | EC50 (A-375): > 30 µM | EC50 (SW-1736): > 30 µM | inhibition of growth at 1000 µM (Leishmania infantum [1]): 1.6%

SMILES: CC1(C)CC[C@]2(C(=O)OCc3cn(Cc4cccc([N+](=O)[O-])c4)nn3)CC[C@]3(C)C(=CC[C@@H]4[C@@]5(C)CC[C@H](O)[C@@](C)(COCc6cn(Cc7cccc([N+](=O)[O-])c7)nn6)[C@@H]5CC[C@]43C)[C@@H]2C1
EC50 (FaDu): > 30 µM | EC50 (A2780): > 30 µM | EC50 (HT-29): > 30 µM | EC50 (A-375): > 30 µM | EC50 (SW-1736): > 30 µM | inhibition of growth at 1000 µM (Leishmania infantum [1]): 21.4%

SMILES: CC1(C)CC[C@]2(C(=O)OCc3cn(CC(=O)c4ccc5ccccc5c4)nn3)CC[C@]3(C)C(=CC[C@@H]4[C@@]5(C)CC[C@H](O)[C@@](C)(COCc6cn(CC(=O)c7ccc8ccccc8c7)nn6)[C@@H]5CC[C@]43C)[C@@H]2C1
EC50 (FaDu): > 30 µM | EC50 (A2780): > 30 µM | EC50 (HT-29): > 30 µM | EC50 (A-375): > 30 µM | EC50 (SW-1736): > 30 µM | inhibition of growth at 1000 µM (Leishmania infantum [1]): 71.5%

SMILES: CC1(C)CC[C@]2(C(=O)OCc3cn(Cc4ccccc4Br)nn3)CC[C@]3(C)C(=CC[C@@H]4[C@@]5(C)CC[C@H](O)[C@@](C)(COCc6cn(Cc7ccccc7Br)nn6)[C@@H]5CC[C@]43C)[C@@H]2C1
EC50 (FaDu): > 30 µM | EC50 (A2780): > 30 µM | EC50 (HT-29): > 30 µM | EC50 (A-375): > 30 µM | EC50 (SW-1736): > 30 µM | inhibition of growth at 1000 µM (Leishmania infantum [1]): 53.4%

IC50 (Leishmania infantum [2]): 32 to 34 µM
SMILES: CC1(C)CC[C@]2(C(=O)OCc3cn(Cc4ccccc4[N+](=O)[O-])nn3)CC[C@]3(C)C(=CC[C@@H]4[C@@]5(C)CC[C@H](O)[C@@](C)(CO)[C@@H]5CC[C@]43C)[C@@H]2C1

SMILES: CC1(C)CC[C@]2(C(=O)OCc3cn(Cc4cccc(Cl)c4)nn3)CC[C@]3(C)C(=CC[C@@H]4[C@@]5(C)CC[C@H](O)[C@@](C)(COCc6cn(Cc7cccc(Cl)c7)nn6)[C@@H]5CC[C@]43C)[C@@H]2C1
EC50 (FaDu): > 30 µM | EC50 (A2780): > 30 µM | EC50 (HT-29): > 30 µM | EC50 (A-375): > 30 µM | EC50 (SW-1736): > 30 µM | inhibition of growth at 1000 µM (Leishmania infantum [1]): 41.8%

SMILES: CC1(C)CC[C@]2(C(=O)OCc3cn(CC(=O)c4ccccc4)nn3)CC[C@]3(C)C(=CC[C@@H]4[C@@]5(C)CC[C@H](O)[C@@](C)(COCc6cn(CC(=O)c7ccccc7)nn6)[C@@H]5CC[C@]43C)[C@@H]2C1
EC50 (FaDu): > 30 µM | EC50 (A2780): > 30 µM | EC50 (HT-29): > 30 µM | EC50 (A-375): > 30 µM | EC50 (SW-1736): > 30 µM | inhibition of growth at 1000 µM (Leishmania infantum [1]): 0%

SMILES: Cc1ccc(Cn2cc(COC[C@@]3(C)[C@@H]4CC[C@]5(C)[C@H](CC=C6[C@@H]7CC(C)(C)CC[C@]7(C(=O)OCc7cn(Cc8ccc(C)cc8)nn7)CC[C@]65C)[C@@]4(C)CC[C@@H]3O)nn2)cc1
EC50 (FaDu): > 30 µM | EC50 (A2780): 29.1 µM | EC50 (HT-29): 21.7 µM | EC50 (A-375): 26.1 µM | EC50 (SW-1736): > 30 µM | inhibition of growth at 1000 µM (Leishmania infantum [1]): 0%

IC50 (Leishmania infantum [2]): 2 to 6 µM
SMILES: CC1(C)CC[C@]2(C(=O)NCc3cn(Cc4ccccc4[N+](=O)[O-])nn3)CC[C@]3(C)C(=CC[C@@H]4[C@@]5(C)CC[C@H](O)[C@@](C)(CO)[C@@H]5CC[C@]43C)[C@@H]2C1
